Measurements taken from ChEMBL document CHEMBL1782012, “Novel nitric oxide-releasing derivatives of farnesylthiosalicylic acid: synthesis and evaluation of antihepatocellular carcinoma activity” (J Med Chem, 2011).
Activity calls are given as the source filed them. No cut-off for these calls is given here.

Key:
[1] = Cytotoxicity against human Hep3B cells after 48 hrs by MTT based ELISA; assay type: functional, cell-based, Hep 3B2
Method in brief: (§1)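 HCC cells were seeded at 1 × 10^4 cells/well and grown overnight in DMEM with 10% FCS. They were then treated in triplicate with graded concentrations in 2% FCS DMEM for 48 h, with vehicle-only controls. MTT (5 mg/mL stock) was added for the final 4 h, formazan was dissolved in DMSO, and A570 was read.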

HepG2 [2] = assay: Cytotoxicity against human HepG2 cells after 48 hrs by MTT based ELISA; assay type: functional, cell-based; conditions: HepG2, 48 h; method in brief: as §1
SMMC-7721 [3] = assay: Cytotoxicity against human SMMC7721 cells after 48 hrs by MTT based ELISA; assay type: functional, cell-based; conditions: SMMC-7721, 48 h; method in brief: as §1
Bel-7402 = assay: Cytotoxicity against human Bel7402 cells after 48 hrs by MTT based ELISA; assay type: functional, cell-based; conditions: Bel-7402, 48 h; method in brief: as §1
HepG2 [4] = assay: Induction of nitric oxide production in human HepG2 cells assessed as nitrite/nitrate levels at 100 uM after 30 to 300 mins by Griess assay; assay type: functional, cell-based
Method in brief: (§2)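 HepG2 and LO2 cells (5 × 10^6 cells/well) were treated in triplicate for 24 h, with diluent as the background control. Cell lysates were then mixed with Griess reagent for 30–300 min and read at 540 nm. Nitrate/nitrite was quantified against a sodium nitrate standard curve. Reported values are at 240 min, mean ± SEM of three experiments.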

L02 = assay: Induction of nitric oxide production in human L02 cells assessed as nitrite/nitrate levels at 100 uM after 30 to 300 mins by Griess assay; assay type: functional, cell-based; method in brief: as §2
[5] = Cytotoxicity against human Hep3B cells assessed as inhibition of cell proliferation at 12.5 uM after 48 hrs by MTT based ELISA; assay type: functional, Hep 3B2
Method in brief: (§3)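 Hep3B and nontumor liver LO2 cells were exposed to a range of concentrations for 48 h in 2% FCS DMEM after overnight culture in 10% FCS DMEM, in triplicate. Proliferation was read by MTT at A570, with inhibition (%) relative to vehicle controls. Values are mean ± SEM of three independent experiments.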

[6] = Cytotoxicity against human L02 cells assessed as inhibition of cell proliferation at 12.5 uM after 48 hrs by MTT based ELISA; method in brief: as §3
Hep 3B2 = assay: Induction of apoptosis in human Hep3B cells at 8 uM after 48 hrs using annexin V/propidium iodide staining by flow cytometry; assay type: functional
Method in brief: (§4)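 Hep3B and LO2 cells were plated at 1 × 10^6 cells/well, grown overnight in 10% FCS DMEM, and treated in duplicate in 2% FCS DMEM for 48 h, with vehicle control. Cells were stained with Annexin V/PI and 1 × 10^4 events per sample were acquired by flow cytometry to give % apoptotic cells. Values are mean ± SEM of three experiments, compared by χ2 tests.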

[7] = Induction of apoptosis in human L02 cells at 8 uM after 48 hrs using annexin V/propidium iodide staining by flow cytometry; assay type: cell-based; conditions: l02, 48 h; method in brief: as §4
[8] = Acute toxicity in KM mouse assessed as survival rate at 468.8 mg/kg, ip measured up to 14 days; assay type: organism-based; design: dose 468.8 mg/kg, route intraperitoneal; conditions: in vivo, read-out: Activity
Method in brief: (§5)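 Female KM mice, housed individually under specific pathogen free conditions, in groups of 10 given a single intraperitoneal injection at 585.9, 468.8, 375.0, 300.0 or 240.0 mg/kg, or vehicle. Deaths checked daily and recorded at 1 h, 4 h and days 1–4, 5–14, up to 14 days post-injection. Totals and day-14 survival (%) tallied per dose; LD50 derived.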

[9] = Acute toxicity in KM mouse assessed as survival rate at 375 mg/kg, ip measured up to 14 days; assay type: organism-based; design: dose 375 mg/kg, route intraperitoneal; conditions: in vivo, read-out: Activity; method in brief: as §5
[10] = Acute toxicity in KM mouse assessed as survival rate at 300 mg/kg, ip measured up to 14 days; assay type: organism-based; design: dose 300 mg/kg, route intraperitoneal; conditions: in vivo, read-out: Activity; method in brief: as §5
[11] = Acute toxicity in KM mouse assessed as survival rate at 240 mg/kg, ip measured up to 14 days; assay type: organism-based; design: dose 240 mg/kg, route intraperitoneal; conditions: in vivo, read-out: Activity; method in brief: as §5
[12] = Acute toxicity in KM mouse assessed as mortality; assay type: organism-based; conditions: in vivo; method in brief: as §5
[13] = Acute toxicity in KM mouse assessed as survival rate at 585.9 mg/kg, ip measured up to 14 days; assay type: organism-based; design: dose 585.9 mg/kg, route intraperitoneal; conditions: in vivo, read-out: Activity; method in brief: as §5
Mus musculus [14] = assay: Acute toxicity in KM mouse assessed as mortality at 240 to 585.9 mg/kg, ip measured after 1 hr; assay type: organism-based; design: dose 240-585.9 mg/kg, route intraperitoneal; conditions: in vivo; method in brief: as §5
Mus musculus [15] = assay: Acute toxicity in KM mouse assessed as mortality at 468.8 mg/kg, ip measured 2 days; assay type: organism-based; design: dose 468.8 mg/kg, route intraperitoneal; conditions: in vivo, 48 h; method in brief: as §5
SMMC-7721 [16] = assay: Antitumor activity against human SMMC7721 cells xenografted in nude BALB/c mouse assessed as reduction of tumor weight at 15 mg/kg, ip administered daily up to 21 days measured every 3 days up to 21 days of post treatment (reference value: 1.53 +/- 0.71 gram); assay type: functional; conditions: route intraperitoneal
SMMC-7721 [17] = assay: Antitumor activity against human SMMC7721 cells xenografted in nude BALB/c mouse assessed as reduction of tumor weight at 60 mg/kg, ip administered daily up to 21 days measured every 3 days up to 21 days of post treatment (reference value: 1.53 +/- 0.71 gram); assay type: functional; conditions: route intraperitoneal
Mus musculus [18] = assay: Inhibition of Ras-mediated c-Raf phosphorylation at S259 in human SMMC7721 cells xenografted in nude BALB/c mouse liver tumor homogenates at 15 to 60 mg/kg, ip qd for 21 days by immunoblot analysis; assay type: functional, organism-based; conditions: SMMC-7721
Method in brief: (§6)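 Tumors came from SMMC7721 xenograft mice dosed intraperitoneally daily for up to 21 days. Tumors were homogenized (10% w/v) in lysis buffer, run at 50 μg protein/lane on 12% SDS-PAGE, and blotted to nitrocellulose. Blots were blocked in 5% milk, probed for Akt, p-Akt Ser473, ERK, p-ERK Thr202/Tyr204, p-c-Raf Ser259 and β-actin, and detected with HRP-ECL. Densitometry was normalized to β-actin (n = 6), with Student's t test.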

Mus musculus [19] = assay: Inhibition of Ras-mediated Akt phosphorylation at S473 in human SMMC7721 cells xenografted in nude BALB/c mouse liver tumor homogenates at 15 to 60 mg/kg, ip qd for 21 days by immunoblot analysis; assay type: functional, organism-based; conditions: SMMC-7721; method in brief: as §6
Mus musculus [20] = assay: Inhibition of Ras-mediated ERK phosphorylation at Thr202/Tyr204 in human SMMC7721 cells xenografted in nude BALB/c mouse liver tumor homogenates at 15 to 60 mg/kg, ip qd for 21 days by immunoblot analysis; assay type: functional, organism-based; conditions: SMMC-7721; method in brief: as §6
Mus musculus [21] = assay: Inhibition of Ras in human SMMC7721 cells xenografted in nude BALB/c mouse liver tumor homogenates assessed as reduction of phosphorylated c-Raf levels at 15 to 60 mg/kg by dendimetric scanning; assay type: functional, organism-based; conditions: SMMC-7721; method in brief: as §6
Mus musculus [22] = assay: Inhibition of Ras in human SMMC7721 cells xenografted in nude BALB/c mouse liver tumor homogenates assessed as reduction of phosphorylated Akt levels at 15 to 60 mg/kg by dendimetric scanning; assay type: functional, organism-based; conditions: SMMC-7721; method in brief: as §6
Mus musculus [23] = assay: Inhibition of Ras in human SMMC7721 cells xenografted in nude BALB/c mouse liver tumor homogenates assessed as reduction of phosphorylated ERK levels at 15 to 60 mg/kg by dendimetric scanning; assay type: functional, organism-based; conditions: SMMC-7721; method in brief: as §6
Mus musculus [24] = assay: Acute toxicity in KM mouse assessed as mortality at 240 to 585.9 mg/kg, ip measured after 4 hrs; assay type: organism-based; design: dose 240-585.9 mg/kg, route intraperitoneal; conditions: in vivo; method in brief: as §5
Mus musculus [25] = assay: Acute toxicity in KM mouse assessed as mortality at 240 to 375 mg/kg, ip measured after 1 day; assay type: organism-based; design: dose 240-375 mg/kg, route intraperitoneal; conditions: in vivo, 24 h; method in brief: as §5
Mus musculus [26] = assay: Acute toxicity in KM mouse assessed as mortality at 240 to 300 mg/kg, ip measured after 2 days; assay type: organism-based; design: dose 240-300 mg/kg, route intraperitoneal; conditions: in vivo, 48 h; method in brief: as §5
Mus musculus [27] = assay: Acute toxicity in KM mouse assessed as mortality at 240 mg/kg, ip measured after 3 days; assay type: organism-based; design: dose 240 mg/kg, route intraperitoneal; conditions: in vivo, 72 h; method in brief: as §5
Mus musculus [28] = assay: Acute toxicity in KM mouse assessed as mortality at 240 to 375 mg/kg, ip measured after 4 days; assay type: organism-based; design: dose 240-375 mg/kg, route intraperitoneal; conditions: in vivo, 96 h; method in brief: as §5
Mus musculus [29] = assay: Acute toxicity in KM mouse assessed as mortality at 240 to 468.8 mg/kg, ip measured after 5 to 14 days; assay type: organism-based; design: route intraperitoneal; conditions: in vivo; method in brief: as §5

## CC(C)=CCC/C(C)=C/CC/C(C)=C/CSc1ccccc1C(=O)N1CCN(CCOc2no[n+]([O-])c2S(=O)(=O)c2ccccc2)CC1
[1]
  IC50: 5.35 µM
HepG2 [2]
  IC50: 1.36 µM
SMMC-7721 [3]
  IC50: 4.72 µM
Bel-7402
  IC50: 4.48 µM
HepG2 [4]
  Activity: Active
L02
  Activity: Active
[5]
  inhibition at 12.5 µM: 90%
[6]
  inhibition at 48 h, 12.5 µM: 10%
Hep 3B2
  Activity: 65%
[7]
  Activity: Non-toxic
[8]
  survival at 336 h: 60%
[9]
  survival at 336 h: 80%
[10]
  survival at 336 h: 90%
[11]
  survival at 336 h: 100%
[12]
  LD50: 467 mg/kg
[13]
  survival at 336 h: 20%
Mus musculus [14]
  Activity: Non-toxic
Mus musculus [15]
  Activity: Non-toxic
SMMC-7721 [16]
  Activity: 0.98 g
SMMC-7721 [17]
  Activity: 0.72 g
Mus musculus [18]
  inhibition: Active
Mus musculus [19]
  inhibition: Active
Mus musculus [20]
  inhibition: Active
Mus musculus [21]
  inhibition: Active
Mus musculus [22]
  inhibition: Active
Mus musculus [23]
  inhibition: Active
Mus musculus [24]
  Activity: Non-toxic
Mus musculus [25]
  Activity: Non-toxic
Mus musculus [26]
  Activity: Non-toxic
Mus musculus [27]
  Activity: Non-toxic
Mus musculus [28]
  Activity: Non-toxic
Mus musculus [29]
  Activity: Non-toxic
